Results reported in ChEMBL document CHEMBL1155120, “Synthesis of 4-oxo-4,7-dihydrofuro[2,3-b]pyridine-5-carboxamides with broad-spectrum human herpesvirus polymerase inhibition” (Bioorg Med Chem Lett, 2008).
Converted amounts (≈) assume the structure as drawn.

What was measured:
[1] = Inhibition of HCMV DNA polymerase by scintillation proximity assay; parameters: species or system Human betaherpesvirus 5
Procedure, shortened: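 Scintillation proximity assay with purified HCMV DNA polymerase, measuring incorporation of ³H-labelled nucleotide into template-primer. IC50 values are means of at least two experiments, with standard deviation where given.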

Human betaherpesvirus 5 = assay: Antiviral activity against HCMV Davis by plaque reduction assay; format: functional, organism-based; conditions: Human betaherpesvirus 5, Davis
Procedure, shortened: (§1)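 Plaque reduction assays used HCMV Davis strain and HSV-1 KOS strain. IC50 values are means of at least two experiments, with standard deviation where given.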

[2] = biological target: T1, DNA polymerase catalytic subunit (Human herpesvirus 1 (strain KOS) (HHV-1) (Human herpes simplex virus1), UniProt P04292); assay: Inhibition of HSV1 DNA polymerase by scintillation proximity assay; parameters: species or system Human alphaherpesvirus 1
T1 sequence (P04292 whole entry): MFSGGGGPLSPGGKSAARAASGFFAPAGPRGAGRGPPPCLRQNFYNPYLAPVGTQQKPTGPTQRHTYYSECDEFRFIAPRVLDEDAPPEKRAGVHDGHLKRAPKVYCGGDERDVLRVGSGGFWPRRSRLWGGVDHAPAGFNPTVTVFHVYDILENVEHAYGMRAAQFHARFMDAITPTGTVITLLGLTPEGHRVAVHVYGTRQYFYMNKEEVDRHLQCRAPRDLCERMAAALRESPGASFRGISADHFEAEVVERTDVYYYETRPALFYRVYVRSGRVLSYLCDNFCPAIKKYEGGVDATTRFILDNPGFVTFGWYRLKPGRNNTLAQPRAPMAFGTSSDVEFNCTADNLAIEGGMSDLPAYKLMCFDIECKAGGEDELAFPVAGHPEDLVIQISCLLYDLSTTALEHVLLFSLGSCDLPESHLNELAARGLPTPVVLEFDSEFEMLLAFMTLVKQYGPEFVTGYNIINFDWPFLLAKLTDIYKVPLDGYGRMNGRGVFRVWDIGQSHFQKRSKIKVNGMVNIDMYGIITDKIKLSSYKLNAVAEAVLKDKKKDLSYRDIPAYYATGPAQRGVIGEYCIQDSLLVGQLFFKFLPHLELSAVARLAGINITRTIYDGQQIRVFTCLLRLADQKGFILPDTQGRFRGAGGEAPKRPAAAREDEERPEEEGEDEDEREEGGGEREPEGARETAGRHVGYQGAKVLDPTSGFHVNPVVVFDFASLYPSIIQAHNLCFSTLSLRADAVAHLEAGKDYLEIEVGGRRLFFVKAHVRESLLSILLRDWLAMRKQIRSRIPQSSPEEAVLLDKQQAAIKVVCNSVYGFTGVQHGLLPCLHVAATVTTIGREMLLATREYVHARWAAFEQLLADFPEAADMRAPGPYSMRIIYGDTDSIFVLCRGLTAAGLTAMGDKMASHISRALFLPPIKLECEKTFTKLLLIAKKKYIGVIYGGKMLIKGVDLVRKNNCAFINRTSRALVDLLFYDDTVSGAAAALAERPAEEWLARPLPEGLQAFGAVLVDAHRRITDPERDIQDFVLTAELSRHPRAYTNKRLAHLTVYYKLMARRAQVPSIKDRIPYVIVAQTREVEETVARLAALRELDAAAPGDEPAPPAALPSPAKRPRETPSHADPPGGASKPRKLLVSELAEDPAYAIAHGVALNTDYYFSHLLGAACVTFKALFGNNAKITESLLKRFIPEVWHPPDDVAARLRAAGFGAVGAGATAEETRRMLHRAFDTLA

[3] = Inhibition of VZV DNA polymerase by scintillation proximity assay; parameters: species or system Human alphaherpesvirus 3
[4] = Inhibition of human polymerase alpha by scintillation proximity assay
[5] = Inhibition of human polymerase delta by scintillation proximity assay
Human alphaherpesvirus 1 = assay: Antiviral activity against HSV1 KOS by plaque reduction assay; format: functional, organism-based; conditions: Human alphaherpesvirus 1, KOS; procedure, shortened: as §1
[6] = Inhibition of human polymerase gamma by scintillation proximity assay
Human alphaherpesvirus 3 = assay: Antiviral activity against VZV Webster by plaque reduction assay; format: functional, organism-based; conditions: Human alphaherpesvirus 3, Webster
[7] = Cytotoxicity against HFF cells after 3 days by neutral red dye uptake assay; format: cell-based; conditions: human
Procedure, shortened: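 Uninfected, replicating HFF cells were seeded as subconfluent monolayers and exposed to compound for 3 days.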

Human gammaherpesvirus 4 = assay: Antiviral activity against EBV lytic replication in GG68 cells after 72 hrs by Southern blot analysis; format: functional, organism-based; conditions: human gammaherpesvirus 4, GG68, 72 h
[8] = Aqueous solubility of the compound; format: physicochemical
[9] = Oral bioavailability in rat; format: ADME, organism-based; conditions: in vivo
Procedure, shortened: (§2)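 Dosing was intravenous at 5 mg/kg and oral at 15 mg/kg. The vehicle was 80/20 PEG400/0.01 M methanesulfonic acid.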

[10] = Oral bioavailability in dog; format: ADME, organism-based, Canis lupus familiaris; conditions: in vivo; procedure, shortened: as §2

Structure (SMILES) | IC50 [1] | IC50 (Human betaherpesvirus 5) | other results
CN(Cc1cc2c(=O)c(C(=O)NCc3ccc(Cl)cc3)cn(C)c2o1)C[C@@H](O)c1cnccn1 | 0.22 µM | 0.028 µM | 
CN(Cc1cc2c(=O)c(C(=O)NCc3ccc(F)cc3)cn(C)c2o1)C[C@@H](O)c1ccco1 | 0.61 µM |  | 
Cc1ccc(CNC(=O)c2cn(C)c3oc(CN(C)C[C@@H](O)c4ccco4)cc3c2=O)cc1 | 3.14 µM |  | 
CN(Cc1cc2c(=O)c(C(=O)NCc3ccc(Cl)cc3)cn(-c3ccccc3)c2o1)C[C@@H](O)c1ccco1 | 0.83 µM |  | 
CN(Cc1cc2c(=O)c(C(=O)NCc3ccc(Cl)cc3)cn(C)c2o1)C[C@@H](O)c1ccccn1 | 0.22 µM | 0.17 µM | IC50 [2]: 0.35 µM; IC50 [3]: 0.1 µM; IC50 [4]: > 20 µM; IC50 [5]: > 20 µM; IC50 (Human alphaherpesvirus 1): 5.4 µM; IC50 [6]: > 20 µM; IC50 (Human alphaherpesvirus 3): 0.09 µM; CC50 at 72 h [7]: > 100 µM
Nc1nc2c(ncn2COCCO)c(=O)[nH]1 [ACYCLOVIR] |  | > 20 µM | CC50 at 72 h [7]: > 100 µM
CCn1cc(C(=O)NCc2ccc(Cl)cc2)c(=O)c2cc(CN(C)C[C@@H](O)c3ccco3)oc21 | 0.51 µM | 0.7 µM | 
CN(Cc1cc2c(=O)c(C(=O)NCc3ccc(Cl)cc3)cn(C)c2o1)C[C@@H](O)c1ncccn1 | 0.17 µM | 0.36 µM | 
CN(Cc1cc2c(=O)c(C(=O)NCc3ccc(Br)cc3)cn(C)c2o1)C[C@@H](O)c1ccco1 | 0.34 µM |  | 
CN(Cc1cc2c(=O)c(C(=O)NCc3ccc(Cl)cc3)cn(C3CC3)c2o1)C[C@@H](O)c1ccco1 | 0.42 µM | 1.2 µM | 
Nc1nc(O)c2ncn(COC(CO)CO)c2n1 [GANCICLOVIR] |  |  | CC50 at 72 h [7]: > 100 µM
CCN(CC)CCn1cc(C(=O)NCc2ccc(Cl)cc2)c(=O)c2cc(CN(C)C[C@@H](O)c3ccco3)oc21 | 3.92 µM |  | 
CN(Cc1cc2c(=O)c(C(=O)NCc3ccc(F)c(F)c3)cn(C)c2o1)C[C@@H](O)c1ccco1 | 1.02 µM |  | 
O=C(O)P(=O)(O)O [FOSCARNET] |  |  | IC50 [6]: < 0.28 µM
CN(Cc1cc2c(=O)c(C(=O)NCc3ccc(C(F)(F)F)cc3)cn(C)c2o1)C[C@@H](O)c1ccco1 | 6.45 µM |  | 
CN(Cc1cc2c(=O)c(C(=O)NCc3ccccc3)cn(C)c2o1)C[C@@H](O)c1ccco1 | 11.4 µM |  | 
CN(Cc1cc2c(=O)c(C(=O)NCc3ccc(Cl)cc3)cn(CCc3ccccc3)c2o1)C[C@@H](O)c1ccco1 | 0.69 µM |  | 
CN(Cc1cc2c(=O)c(C(=O)NCc3ccc(Cl)cc3)cn(C)c2s1)C[C@@H](O)c1ccccn1 |  |  | IC50 (Human gammaherpesvirus 4): 0.2 µM
CN(Cc1cc2c(=O)c(C(=O)NCc3ccc(Cl)cc3)cn(-c3ccccn3)c2o1)C[C@@H](O)c1ccco1 | 0.14 µM | 0.05 µM | 
CCCn1cc(C(=O)NCc2ccc(Cl)cc2)c(=O)c2cc(CN(C)C[C@@H](O)c3ccco3)oc21 | 1.12 µM |  | 
CN(Cc1cc2c(=O)c(C(=O)NCc3ccc(Cl)cc3)cn(C)c2o1)C[C@@H](O)c1ccco1 | 0.076 µM | 0.026 µM | IC50 [2]: 0.22 µM; IC50 [3]: 0.078 µM; IC50 [4]: > 20 µM; IC50 [5]: > 20 µM; IC50 (Human alphaherpesvirus 1): 4.3 µM; IC50 [6]: > 20 µM; IC50 (Human alphaherpesvirus 3): 0.02 µM; IC50 (Human gammaherpesvirus 4): 0.4 µM; CC50 at 72 h [7]: > 100 µM; solubility [8]: 60 µM (≈ 28.2 µg/mL); bioavailability [9]: 67%; bioavailability [10]: 76%
